Source: ChEMBL document CHEMBL3853336, “Novel selective glucocorticoid receptor agonists (SEGRAs) with a covalent warhead for long-lasting inhibition” (Bioorg Med Chem Lett, 2016)

How the values were obtained:
[1] = molecular target: T1, Glucocorticoid receptor (Homo sapiens) (UniProt P04150); assay: Displacement of [3H]-dexamethasone from human GR receptor at 1 uM relative to control
T1 sequence (whole entry): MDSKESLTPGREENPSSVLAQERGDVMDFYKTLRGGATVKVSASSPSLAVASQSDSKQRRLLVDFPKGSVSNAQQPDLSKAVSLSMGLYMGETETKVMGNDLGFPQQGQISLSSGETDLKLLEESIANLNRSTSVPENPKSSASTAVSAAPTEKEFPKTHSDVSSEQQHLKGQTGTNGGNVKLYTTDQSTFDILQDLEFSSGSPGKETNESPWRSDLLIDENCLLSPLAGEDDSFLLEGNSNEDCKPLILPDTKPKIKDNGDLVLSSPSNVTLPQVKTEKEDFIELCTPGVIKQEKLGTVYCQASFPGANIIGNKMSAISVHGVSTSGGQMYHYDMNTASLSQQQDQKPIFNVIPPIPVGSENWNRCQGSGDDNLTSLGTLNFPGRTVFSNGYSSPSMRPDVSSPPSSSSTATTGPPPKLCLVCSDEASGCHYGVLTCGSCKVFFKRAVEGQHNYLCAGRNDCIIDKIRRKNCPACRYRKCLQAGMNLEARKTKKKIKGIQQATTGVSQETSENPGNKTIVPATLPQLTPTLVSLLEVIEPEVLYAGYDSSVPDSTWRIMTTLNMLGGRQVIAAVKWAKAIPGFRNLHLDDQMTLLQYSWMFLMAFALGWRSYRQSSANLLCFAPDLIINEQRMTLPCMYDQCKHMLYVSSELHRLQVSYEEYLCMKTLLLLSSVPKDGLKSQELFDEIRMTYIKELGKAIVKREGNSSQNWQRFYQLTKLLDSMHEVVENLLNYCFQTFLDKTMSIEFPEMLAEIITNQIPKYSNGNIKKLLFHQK
How it was run: (§1)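 Human GR radioligand binding with soluble receptor from IM-9 cells and 1.5 nM [3H]-dexamethasone, with test ligand at 1 µM or 0.1 µM. Specific binding reported as % inhibition of control, in duplicate.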

[2] = molecular target: T1, Glucocorticoid receptor (Homo sapiens); assay: Displacement of [3H]-dexamethasone from GR receptor in human IM-9 cytosolic extracts at 100 nM preincubated for 6 hrs followed by washout and second incubation with [3H]-dexamethasone for 1 hr relative to control
How it was run: (§2)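 IM-9 cytosol (240 µg/assay) preincubated 6 h with ligand (100 nM, or 60 nM for cortisol). Unbound ligand was stripped with activated charcoal and centrifugation, then 3 nM [3H]-dexamethasone was added. Binding was read after 1, 2, 3, 4, 16 or 24 h of second incubation as % inhibition of control specific binding, in duplicate.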

[3] = molecular target: T1, Glucocorticoid receptor (Homo sapiens); assay: Displacement of [3H]-dexamethasone from GR receptor in human IM-9 cytosolic extracts at 100 nM preincubated for 6 hrs followed by washout and second incubation with [3H]-dexamethasone for 16 hrs relative to control; how it was run: as §2
[4] = molecular target: T1, Glucocorticoid receptor (Homo sapiens); assay: Displacement of [3H]-dexamethasone from GR receptor in human IM-9 cytosolic extracts using buffer solution without beta-mercaptoethanol at 100 nM preincubated for 6 hrs followed by washout and second incubation with [3H]-dexamethasone for 24 hrs relative to control
How it was run: (§3)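 Repeat of the wash-out protocol in buffers free of β-mercaptoethanol, with a second batch of dexamethasone mesylate. IM-9 cytosol (240 µg/assay) preincubated 6 h at 100 nM (cortisol 60 nM), charcoal-stripped and centrifuged, then given 3 nM [3H]-dexamethasone. Binding was read before wash-out or at 1–24 h as % inhibition of control, in duplicate.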

[5] = molecular target: T1, Glucocorticoid receptor (Homo sapiens); assay: Displacement of [3H]-dexamethasone from GR receptor in human IM-9 cytosolic extracts using buffer solution without beta-mercaptoethanol at 100 nM preincubated for 6 hrs followed by washout and second incubation with [3H]-dexamethasone for 1 hr relative to control; how it was run: as §3
[6] = molecular target: T1, Glucocorticoid receptor (Homo sapiens); assay: Displacement of [3H]-dexamethasone from GR receptor in human IM-9 cytosolic extracts using buffer solution without beta-mercaptoethanol at 100 nM preincubated for 6 hrs followed by washout and second incubation with [3H]-dexamethasone for 3 hrs relative to control; how it was run: as §3
[7] = molecular target: T1, Glucocorticoid receptor (Homo sapiens); assay: Displacement of [3H]-dexamethasone from GR receptor in human IM-9 cytosolic extracts at 100 nM preincubated for 6 hrs followed by [3H]-dexamethasone addition relative to control
[8] = molecular target: T1, Glucocorticoid receptor (Homo sapiens); assay: Displacement of [3H]-dexamethasone from GR receptor in human IM-9 cytosolic extracts using buffer solution without beta-mercaptoethanol at 100 nM preincubated for 6 hrs followed by washout and second incubation with [3H]-dexamethasone for 4 hrs relative to control; how it was run: as §3
[9] = molecular target: T1, Glucocorticoid receptor (Homo sapiens); assay: Displacement of [3H]-dexamethasone from GR receptor in human IM-9 cytosolic extracts using buffer solution without beta-mercaptoethanol at 100 nM preincubated for 6 hrs followed by [3H]-dexamethasone addition relative to control; how it was run: as §3
[10] = molecular target: T1, Glucocorticoid receptor (Homo sapiens); assay: Displacement of [3H]-dexamethasone from GR receptor in human IM-9 cytosolic extracts using buffer solution without beta-mercaptoethanol at 100 nM preincubated for 6 hrs followed by washout and second incubation with [3H]-dexamethasone for 2 hrs relative to control; how it was run: as §3
[11] = molecular target: T1, Glucocorticoid receptor (Homo sapiens); assay: Displacement of [3H]-dexamethasone from human GR receptor at 0.1 uM relative to control; how it was run: as §1
[12] = molecular target: T1, Glucocorticoid receptor (Homo sapiens); assay: Displacement of [3H]-dexamethasone from GR receptor in human IM-9 cytosolic extracts using buffer solution without beta-mercaptoethanol at 100 nM preincubated for 6 hrs followed by washout and second incubation with [3H]-dexamethasone for 16 hrs relative to control; how it was run: as §3
[13] = molecular target: T1, Glucocorticoid receptor (Homo sapiens); assay: Displacement of [3H]-dexamethasone from GR receptor in human IM-9 cytosolic extracts at 100 nM preincubated for 6 hrs followed by washout and second incubation with [3H]-dexamethasone for 24 hrs relative to control; how it was run: as §2
[14] = molecular target: T1, Glucocorticoid receptor (Homo sapiens); assay: Displacement of [3H]-dexamethasone from GR receptor in human IM-9 cytosolic extracts using buffer solution without beta-mercaptoethanol at 60 nM preincubated for 6 hrs followed by [3H]-dexamethasone addition relative to control; how it was run: as §3
[15] = molecular target: T1, Glucocorticoid receptor (Homo sapiens); assay: Displacement of [3H]-dexamethasone from GR receptor in human IM-9 cytosolic extracts at 60 nM preincubated for 6 hrs followed by washout and second incubation with [3H]-dexamethasone for 1 hr relative to control; how it was run: as §2
[16] = molecular target: T1, Glucocorticoid receptor (Homo sapiens); assay: Displacement of [3H]-dexamethasone from GR receptor in human IM-9 cytosolic extracts at 60 nM preincubated for 6 hrs followed by washout and second incubation with [3H]-dexamethasone for 24 hrs relative to control; how it was run: as §2
[17] = molecular target: T1, Glucocorticoid receptor (Homo sapiens); assay: Displacement of [3H]-dexamethasone from GR receptor in human IM-9 cytosolic extracts at 60 nM preincubated for 6 hrs followed by washout and second incubation with [3H]-dexamethasone for 2 hrs relative to control; how it was run: as §2
[18] = molecular target: T1, Glucocorticoid receptor (Homo sapiens); assay: Displacement of [3H]-dexamethasone from GR receptor in human IM-9 cytosolic extracts at 60 nM preincubated for 6 hrs followed by washout and second incubation with [3H]-dexamethasone for 3 hrs relative to control; how it was run: as §2
[19] = molecular target: T1, Glucocorticoid receptor (Homo sapiens); assay: Displacement of [3H]-dexamethasone from GR receptor in human IM-9 cytosolic extracts at 60 nM preincubated for 6 hrs followed by washout and second incubation with [3H]-dexamethasone for 4 hrs relative to control; how it was run: as §2
[20] = molecular target: T1, Glucocorticoid receptor (Homo sapiens); assay: Displacement of [3H]-dexamethasone from GR receptor in human IM-9 cytosolic extracts at 60 nM preincubated for 6 hrs followed by washout and second incubation with [3H]-dexamethasone for 16 hrs relative to control; how it was run: as §2
[21] = molecular target: T1, Glucocorticoid receptor (Homo sapiens); assay: Displacement of [3H]-dexamethasone from GR receptor in human IM-9 cytosolic extracts at 60 nM preincubated for 6 hrs followed by [3H]-dexamethasone addition relative to control
[22] = molecular target: T1, Glucocorticoid receptor (Homo sapiens); assay: Displacement of [3H]-dexamethasone from GR receptor in human IM-9 cytosolic extracts using buffer solution without beta-mercaptoethanol at 60 nM preincubated for 6 hrs followed by washout and second incubation with [3H]-dexamethasone for 16 hrs relative to control; how it was run: as §3
[23] = molecular target: T1, Glucocorticoid receptor (Homo sapiens); assay: Displacement of [3H]-dexamethasone from GR receptor in human IM-9 cytosolic extracts using buffer solution without beta-mercaptoethanol at 60 nM preincubated for 6 hrs followed by washout and second incubation with [3H]-dexamethasone for 24 hrs relative to control; how it was run: as §3
[24] = molecular target: T1, Glucocorticoid receptor (Homo sapiens); assay: Displacement of [3H]-dexamethasone from GR receptor in human IM-9 cytosolic extracts at 100 nM preincubated for 6 hrs followed by washout and second incubation with [3H]-dexamethasone for 2 hrs relative to control; how it was run: as §2
[25] = molecular target: T1, Glucocorticoid receptor (Homo sapiens); assay: Displacement of [3H]-dexamethasone from GR receptor in human IM-9 cytosolic extracts at 100 nM preincubated for 6 hrs followed by washout and second incubation with [3H]-dexamethasone for 3 hrs relative to control; how it was run: as §2
[26] = molecular target: T1, Glucocorticoid receptor (Homo sapiens); assay: Displacement of [3H]-dexamethasone from GR receptor in human IM-9 cytosolic extracts at 100 nM preincubated for 6 hrs followed by washout and second incubation with [3H]-dexamethasone for 4 hrs relative to control; how it was run: as §2

CCN(CC(O)(CNC(=O)c1cnn(-c2ccc(F)cc2)c1N)C(F)(F)F)C(=O)c1c(Cl)ccc(NC(=O)CCl)c1Cl (configuration not stated)
inhibition [1]: 92%
inhibition [2]: -4%
inhibition [3]: 1%
inhibition [4]: 8%
inhibition [5]: -1%
inhibition [6]: -6%
inhibition [7]: 78%
inhibition [8]: 0%
inhibition [9]: 78%
inhibition [10]: -8%
inhibition [11]: 78%
inhibition [12]: 37%
inhibition [13]: 2%

C[C@]12CCC(=O)C=C1CC[C@@H]1[C@@H]2[C@@H](O)C[C@@]2(C)[C@H]1CC[C@]2(O)C(=O)CO
inhibition [14]: 69%
inhibition [15]: 3%
inhibition [16]: 12%
inhibition [17]: 6%
inhibition [18]: 4%
inhibition [19]: -1%
inhibition [20]: 5%
inhibition [21]: 69%
inhibition [22]: 16%
inhibition [23]: -8%

C=CC(=O)Nc1ccc(Cl)c(C(=O)N(CC)CC(O)(CNC(=O)c2cnn(-c3ccc(F)cc3)c2N)C(F)(F)F)c1Cl (configuration not stated)
inhibition [1]: 96%
inhibition [2]: 21%
inhibition [3]: 31%
inhibition [24]: 17%
inhibition [4]: -2%
inhibition [7]: 74%
inhibition [8]: -10%
inhibition [9]: 74%
inhibition [11]: 74%
inhibition [25]: 24%
inhibition [12]: -5%
inhibition [26]: 6%

C[C@@H]1C[C@H]2[C@@H]3CCC4=CC(=O)C=C[C@]4(C)[C@@]3(F)[C@@H](O)C[C@]2(C)[C@@]1(O)C(=O)COS(C)(=O)=O
inhibition [2]: 7%
inhibition [3]: 13%
inhibition [24]: 3%
inhibition [4]: 13%
inhibition [5]: 3%
inhibition [6]: -2%
inhibition [7]: 93%
inhibition [8]: 3%
inhibition [9]: 93%
inhibition [25]: 7%
inhibition [12]: 46%
inhibition [13]: 23%
